Tested on: Rattus norvegicus
Assay: compound was tested in vivo for antiinflammatory activity against rats by RPAR(reverse passive Arthus reaction) synovitis method
Format: functional
Outline: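 Lewis rats dosed orally 1 h before iv BSA (2.28 mg) and intraarticular rabbit anti-BSA (0.54 mg) into one knee, saline into the other; dosed orally again at 3 h. Total dose counted. At about 17 h, subpatellar tissue with synovium weighed; Δ weight between the two knees taken as the response. Compared with lesion controls by ANOVA.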

For `Cn1c(=O)c2c(nc3n(Cc4ccccc4)c(=O)/c(=C/O)c(=O)n23)n(C)c1=O`, which Inhibition is on record?
Its Inhibition is 14%.

Reference: ChEMBL document CHEMBL1123282, “Antiinflammatory activity of substituted 6-hydroxypyrimido[2,1-f]purine-2,4,8(1H,3H,9H)-triones. Atypical nonsteroidal antiinflammatory agents” (J Med Chem, 1986)
